Source: ChEMBL document CHEMBL3352032, “Antiplasmodial activity of new 4-aminoquinoline derivatives against chloroquine resistant strain” (Bioorg Med Chem, 2014)

Legend:
[1] = Selectivity index, ratio of CC50 for African green monkey Vero cells to IC50 for Plasmodium falciparum; assay type: functional
Procedure, shortened: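 Vero cells exposed to compound dilutions for 72 h; cytotoxicity read by MTT, CC50 by nonlinear regression of dose-response curves. Antiplasmodial IC50 from P. falciparum asynchronous culture (>80% rings, 0.8% parasitemia, 1% hematocrit suspension), twofold serial dilutions, 72 h at 37 °C, 5% CO2, SYBR Green I fluorescence. SI = CC50/IC50.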

Plasmodium falciparum [2] = test: Antiplasmodial activity against chloroquine-resistant Plasmodium falciparum K1 after 72 hrs by SYBR Green-1 staining-based fluorescence assay; assay type: functional, organism-based; conditions: K1, 72 h
Procedure, shortened: (§1)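 Compounds were dissolved in DMSO as 10 mM stocks and two-fold serially diluted. Dilutions were incubated with a 1.0% parasitized cell suspension at 0.8% parasitemia, using an asynchronous culture with more than 80% ring stages. Incubation was 72 h at 37 °C in 5% CO2/air. Lysis buffer with 2x SYBR Green-1 was then added for 1 h at 37 °C, and fluorescence (RFU) was read at 485±20 nm.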

Plasmodium falciparum [3] = test: Antiplasmodial activity against chloroquine-sensitive Plasmodium falciparum 3D7 after 72 hrs by SYBR Green-1 staining-based fluorescence assay; assay type: functional, organism-based; conditions: 3D7, 72 h; procedure, shortened: as §1
Plasmodium falciparum [4] = test: Resistance index, ratio of IC50 for chloroquine-resistant Plasmodium falciparum K1 to IC50 for chloroquine-sensitive Plasmodium falciparum 3D7; assay type: functional
Procedure, shortened: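 The index is the IC50 against K1 divided by the IC50 against 3D7. Both IC50s come from the 72 h SYBR Green-1 fluorescence assay: two-fold serial dilutions from 10 mM DMSO stocks, 1.0% parasitized cells at 0.8% parasitemia (>80% rings), 37 °C, 5% CO2.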

[5] = Inhibition of beta-hematin formation assessed as inhibition of hemozoin formation by UV spectrophotometry; assay type: physicochemical
Procedure, shortened: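 β-Hematin polymerization induced by 1-oleoyl-rac-glycerol, read at 405 nm by UV spectrophotometry. Triplicate values expressed as percent inhibition relative to drug-free hemozoin formation. IC50 in millimolar equivalents of compound relative to hemin, from sigmoidal dose-response non-linear regression. Means ± SD from at least three experiments in duplicate.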

[6] = Association constant, log K of the compound in aqueous DMSO at pH 7.5 assessed as complex formation by UV spectrophotometry; assay type: physicochemical; conditions: buffer
Procedure, shortened: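 Spectrophotometric titration of hematin with compound in 40% aqueous DMSO, 20 mM HEPES, pH 7.5, 25 °C; hematin monomeric under these conditions. Association constant fitted for 1:1 compound:hematin complex. Means ± SD from at least three experiments in duplicate.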

Structure (SMILES) | Ratio CC50/IC50 [1] | IC50 (Plasmodium falciparum [2]) [µM] | IC50 (Plasmodium falciparum [3]) [µM] | Ratio IC50 (Plasmodium falciparum [4]) | IC50 [5] [mMequiv] | inhibition (INH) [5] | log K [6]
CC(C)[C@H](CC(=O)N1CCN(C)CC1)Nc1ccnc2cc(Cl)ccc12 | 6045 | 0.324 | 0.0441 | 7.33 | 0.2286 | Dose-dependent effect | 5.33
C[C@H](O)[C@H](Nc1ccnc2cc(Cl)ccc12)C(=O)N1CCN(C)CC1 | 1934 | > 1.38 | 0.143 | >9.67 | 0.3837 | Dose-dependent effect | 6.07
C[C@H](Nc1ccnc2cc(Cl)ccc12)C(=O)N1CCN(C)CC1 | 2900 | 0.207 | 0.0738 | 2.79 | 0.1677 | Dose-dependent effect | 5.36
CN1CCN(C(=O)CC[C@H](Cc2ccccc2)Nc2ccnc3cc(Cl)ccc23)CC1 | 11350 | 0.0712 | 0.0115 | 6.18 | 0.1961 | Dose-dependent effect | 5.32
C[C@H](Nc1ccnc2cc(Cl)ccc12)C(=O)NCCCN(C)C | 2606 | > 0.5 | 0.142 | >3.51 | 0.176 | Dose-dependent effect | 5.34
CN1CCN(C(=O)C[C@H](Cc2ccccc2)Nc2ccnc3cc(Cl)ccc23)CC1 | 5846 | 0.0553 | 0.0192 | 2.87 | 0.1739 | Dose-dependent effect | 5.8
CSCC[C@H](Nc1ccnc2cc(Cl)ccc12)C(=O)N1CCN(C)CC1 | 3821 | 0.129 | 0.0584 | 2.2 | 0.3595 | Dose-dependent effect | 5.04
CN1CCN(C(=O)CCCNc2ccnc3cc(Cl)ccc23)CC1 | 4432 | 0.781 | 0.0651 | 11.99 | 0.2023 | Dose-dependent effect | 6.52
C[C@H](Nc1ccnc2cc(Cl)ccc12)C(=O)N1CCN(c2ccccc2)CC1 |  | > 0.5 | > 0.5 |  | 0.2082 | Dose-dependent effect | 5.94
CC(C)[C@H](Nc1ccnc2cc(Cl)ccc12)C(=O)N1CCN(C)CC1 | 1023 | 0.599 | 0.271 | 2.21 | 0.2349 | Dose-dependent effect | 6.39
CCN(CC)CCCC(C)Nc1ccnc2cc(Cl)ccc12 (centres undefined) [CHLOROQUINE] |  |  |  |  | 0.17 |  | 5.52
CN1CCN(C(=O)[C@H](Cc2ccccc2)Nc2ccnc3cc(Cl)ccc23)CC1 | 429 | 0.116 | 0.109 | 1.06 | 0.6619 | Dose-dependent effect | 5.11
CC[C@H](C)[C@H](NC(=O)OC(C)(C)C)C(=O)C=[N+]=[N-] |  | 0.168 |  |  |  |  | 
CN1CCN(C(=O)[C@H](Cc2c[nH]c3ccccc23)Nc2ccnc3cc(Cl)ccc23)CC1 | 392 | 0.262 | 0.223 | 1.17 | 0.3302 | Dose-dependent effect | 6.36
CN1CCN(C(=O)CNc2ccnc3cc(Cl)ccc23)CC1 | 1566 | 0.177 | 0.149 | 1.18 | 0.1915 | Dose-dependent effect | 7.34
CC(C)(C)OC(=O)N[C@@H](Cc1ccccc1)C(=O)C=[N+]=[N-] |  | 0.0553 |  |  |  |  | 
CC(C)C[C@H](Nc1ccnc2cc(Cl)ccc12)C(=O)N1CCN(C)CC1 | 905 | 0.147 | 0.0602 | 2.44 | 0.2283 | Dose-dependent effect | 5.38
C[C@H](Nc1ccnc2cc(Cl)ccc12)C(=O)NCCN1CCCCC1 | 3025 | > 0.5 | 0.0641 | >7.8 | 0.2166 | Dose-dependent effect | 5.73
CN1CCN(C(=O)CCNc2ccnc3cc(Cl)ccc23)CC1 | 6472 | 0.399 | 0.0359 | 11.1 | 0.3293 | Dose-dependent effect | 6.43
CCN(CC)CCNC(=O)[C@H](C)Nc1ccnc2cc(Cl)ccc12 | 5834 | > 0.5 | 0.0354 | >14.13 | 0.1531 | Dose-dependent effect | 6.03
CCN(CC)CCCNC(=O)[C@H](C)Nc1ccnc2cc(Cl)ccc12 | 2585 | > 0.5 | 0.0826 | >6.05 | 0.2145 | Dose-dependent effect | 5.27
CC[C@H](C)[C@H](Nc1ccnc2cc(Cl)ccc12)C(=O)N1CCN(C)CC1 | 2188 | 0.365 | 0.0838 | 4.34 | 0.2295 | Dose-dependent effect | 5.72
CC[C@H](C)[C@@H](CC(=O)N1CCN(C)CC1)Nc1ccnc2cc(Cl)ccc12 | 7613 | 0.168 | 0.033 | 5.08 | 0.2197 | Dose-dependent effect | 6.26
CN1CCN(C(=O)[C@H](CO)Nc2ccnc3cc(Cl)ccc23)CC1 | 1976 | 0.925 | 0.116 | 7.96 | 0.3604 | Dose-dependent effect | 5.68
